Here are results for four compounds from ChEMBL document CHEMBL3526118, “Combination of GSH trapping and time-dependent inhibition assays as a predictive method of drugs generating highly reactive metabolites” (Drug Metab Dispos, 2011).

Bounds are passed on as bounds.

One may read the inhibition as the change of the read-out against control, counted positive when it falls.

Series [1] concerns the target T1, CYP2B6 (Homo sapiens, UniProt P20813).
T1 sequence (P20813 whole entry): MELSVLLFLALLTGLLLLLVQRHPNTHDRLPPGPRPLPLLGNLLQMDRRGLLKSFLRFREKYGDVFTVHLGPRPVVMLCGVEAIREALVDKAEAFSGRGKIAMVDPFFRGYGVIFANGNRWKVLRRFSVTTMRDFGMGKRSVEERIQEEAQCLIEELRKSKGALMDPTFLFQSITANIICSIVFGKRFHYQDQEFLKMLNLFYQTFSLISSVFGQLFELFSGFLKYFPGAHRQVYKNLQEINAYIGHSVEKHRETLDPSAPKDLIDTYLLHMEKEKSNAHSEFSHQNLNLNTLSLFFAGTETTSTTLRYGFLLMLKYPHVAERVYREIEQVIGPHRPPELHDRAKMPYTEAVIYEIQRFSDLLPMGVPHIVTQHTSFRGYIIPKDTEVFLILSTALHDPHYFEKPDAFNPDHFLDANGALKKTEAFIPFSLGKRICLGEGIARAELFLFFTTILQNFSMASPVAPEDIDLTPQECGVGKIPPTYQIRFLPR
Nature of the series: Time dependent inhibition of CYP2B6 (unknown origin) at 0.3 uM by LC/MS system. It counts as ADME. The essentials: (§1)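 CYP2B6 in human liver microsomes (1.0 mg/mL in preincubation), 0.1 M sodium phosphate, NADPH-generating system. Preincubation 0 or 30 min, then ten-fold dilution into incubation solution containing 50 μM bupropion (final) for 10 min. Activity is expressed as percent of the matched no-inhibitor control. % inactivation = 100 × [1 − control(30 min)/control(0 min)]; threshold 10%.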

For series [2], the system named is Liver microsome. Nature of the series: Covalent binding in human liver microsomes measured per mg of protein using radiolabelled compound at 10 uM after 1 hr incubation by liquid scintillation counting.
In series [3] the test system is Liver microsome. Description: Metabolic activation in human liver microsomes assessed as [3H]GSH adduct formation rate measured per mg of protein at 100 uM by [3H]GSH trapping assay. Background: Liver microsomes are vesicles of endoplasmic reticulum, rich in cytochrome P450 enzymes.
Series [4] is described as follows: Intrinsic clearance for reactive metabolites formation per mg of protein based on cytochrome P450 (unknown origin) inactivation rate by TDI assay. To be noted: human.
The nature of series [5]: Intrinsic clearance for reactive metabolites formation assessed as summation of [3H]GSH adduct formation rate-based reactive metabolites formation and cytochrome P450 (unknown origin) inactivation rate-based reactive metabolites formation. To be noted: human.
Series [6] concerns Liver microsome. Particulars: human, microsomes, 100 µM.
For a further series, the target named is T2, CYP1A2 (Homo sapiens, UniProt P05177).
T2 sequence (P05177 whole entry): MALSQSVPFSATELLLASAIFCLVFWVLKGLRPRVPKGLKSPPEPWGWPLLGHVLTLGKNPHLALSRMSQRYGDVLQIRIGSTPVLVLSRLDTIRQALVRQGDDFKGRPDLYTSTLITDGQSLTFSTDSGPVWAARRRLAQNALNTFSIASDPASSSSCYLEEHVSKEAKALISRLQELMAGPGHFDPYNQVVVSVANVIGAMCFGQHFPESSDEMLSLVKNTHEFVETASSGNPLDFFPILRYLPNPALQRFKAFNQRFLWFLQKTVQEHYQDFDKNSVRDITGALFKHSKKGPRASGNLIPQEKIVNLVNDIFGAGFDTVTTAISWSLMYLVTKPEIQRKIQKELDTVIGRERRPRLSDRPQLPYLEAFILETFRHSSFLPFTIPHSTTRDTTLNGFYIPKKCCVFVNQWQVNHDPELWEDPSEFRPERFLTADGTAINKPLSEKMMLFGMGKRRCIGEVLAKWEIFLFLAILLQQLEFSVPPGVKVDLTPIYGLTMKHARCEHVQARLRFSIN
Nature of the series: in vitro.

In series [7] the target is T3, CYP2C9 (Homo sapiens, UniProt P11712). Nature of the series: in vitro.
Series [8] has as its target T4, CYP2C19 (Homo sapiens, UniProt P33261). Nature of the series: in vitro. Particulars: microsomes.
For series [9], the target named is T5, CYP2D6 (Homo sapiens, UniProt P10635). Nature of the series: in vitro.
For series [10], the target named is T6, CYP2C8 (Homo sapiens, UniProt P10632).
T6 sequence (P10632 whole entry): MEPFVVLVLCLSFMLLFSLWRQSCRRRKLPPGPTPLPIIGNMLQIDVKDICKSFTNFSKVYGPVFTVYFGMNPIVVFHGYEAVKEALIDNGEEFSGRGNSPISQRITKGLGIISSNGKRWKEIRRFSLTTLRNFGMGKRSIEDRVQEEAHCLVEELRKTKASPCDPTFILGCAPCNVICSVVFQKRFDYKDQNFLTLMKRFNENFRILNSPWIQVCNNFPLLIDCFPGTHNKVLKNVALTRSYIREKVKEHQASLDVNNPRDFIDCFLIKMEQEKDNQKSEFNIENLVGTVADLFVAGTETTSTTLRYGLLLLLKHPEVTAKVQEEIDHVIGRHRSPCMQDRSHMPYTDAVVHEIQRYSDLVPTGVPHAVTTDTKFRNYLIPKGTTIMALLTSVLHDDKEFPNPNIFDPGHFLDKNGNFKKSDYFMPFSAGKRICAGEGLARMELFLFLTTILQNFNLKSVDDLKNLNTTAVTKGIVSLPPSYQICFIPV
Description: in vitro.

The target in series [11] is T1, CYP2B6. Description: Time dependent inhibition of CYP2B6 (unknown origin) at 30 uM by LC/MS system. It counts as ADME. The essentials:
as §1

Series [12] addresses T6, CYP2C8. Description: Time dependent inhibition of CYP2C8 (unknown origin) at 10 uM by LC/MS system. It counts as ADME. The essentials: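 CYP2C8 in human liver microsomes (1.0 mg/mL in preincubation), 0.1 M sodium phosphate, NADPH-generating system. Preincubation 0 or 30 min, then ten-fold dilution into incubation with 10 μM paclitaxel (final) for 10 min.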
Series [13] deals with T3, CYP2C9. Nature of the series: Time dependent inhibition of CYP2C9 (unknown origin) at 30 uM by LC/MS system. It is filed as ADME. The essentials:
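Human liver microsomes at 1.0 mg/mL were preincubated 0 or 30 min with compound and NADPH-generating system in 0.1 M sodium phosphate, then diluted ten-fold into incubation containing 200 μM tolbutamide (final) for 10 min to probe CYP2C9. Percent of matched no-inhibitor control was determined at each time. Inactivation = 100 × [1 − ratio of 30-min to 0-min values]; 10% threshold.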

Series [14] concerns the target T7, CYP3A4 (Homo sapiens, UniProt P08684). Description: Time dependent inhibition of CYP3A4 (unknown origin) at 50 uM by LC/MS system. It is filed as ADME. The essentials: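 CYP3A4: human liver microsomes at 0.5 mg/mL in preincubation, 0.1 M sodium phosphate, NADPH-generating system, 0 or 30 min. Ten-fold dilution into incubation with 2.5 μM midazolam (final), 10 min. Each value is relative to the matched control without inhibitor. % enzyme inactivation = 100 × [1 − %control(30 min)/%control(0 min)]; 10% threshold.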

Series [15] addresses T4, CYP2C19. Description: in vitro. To be noted: human liver microsomes.
Series [16] concerns the target T4, CYP2C19. Description: Time dependent inhibition of CYP2C19 in human liver microsomes at 30 uM by LC/MS system. It counts as ADME. The essentials:
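Human liver microsomes at 2.0 mg/mL in preincubation, 0.1 M sodium phosphate, NADPH-generating system; 0- or 30-min preincubation with inhibitor, then tenfold dilution into incubation containing 50 μM (S)-mephenytoin for 10 min; LC separation. Percent inactivation = 100×[1 − %control(30 min)/%control(0 min)] versus inhibitor-free controls; >10% counted positive. Concentration reduced from 100 μM for strong reversible inhibitors.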

Series [17] has as its target T5, CYP2D6. Nature of the series: Time dependent inhibition of CYP2D6 (unknown origin) at 10 uM by LC/MS system. It counts as ADME. The essentials:
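CYP2D6 activity was measured with 30 μM dextromethorphan (final) after 0 or 30 min preincubation of compound with human liver microsomes (1.0 mg/mL) and NADPH-generating system in 0.1 M sodium phosphate. A ten-fold dilution was followed by a 10-min incubation. % inactivation = 100 × [1 − %control(30 min)/%control(0 min)]; threshold 10%.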

The target in series [18] is T1, CYP2B6. Description: in vitro.
Series [19] addresses T7, CYP3A4. Nature of the series: in vitro.
Series [20] concerns the target T1, CYP2B6. Description: in vitro. This is another data set of the same source.

T5 sequence (P10635 whole entry): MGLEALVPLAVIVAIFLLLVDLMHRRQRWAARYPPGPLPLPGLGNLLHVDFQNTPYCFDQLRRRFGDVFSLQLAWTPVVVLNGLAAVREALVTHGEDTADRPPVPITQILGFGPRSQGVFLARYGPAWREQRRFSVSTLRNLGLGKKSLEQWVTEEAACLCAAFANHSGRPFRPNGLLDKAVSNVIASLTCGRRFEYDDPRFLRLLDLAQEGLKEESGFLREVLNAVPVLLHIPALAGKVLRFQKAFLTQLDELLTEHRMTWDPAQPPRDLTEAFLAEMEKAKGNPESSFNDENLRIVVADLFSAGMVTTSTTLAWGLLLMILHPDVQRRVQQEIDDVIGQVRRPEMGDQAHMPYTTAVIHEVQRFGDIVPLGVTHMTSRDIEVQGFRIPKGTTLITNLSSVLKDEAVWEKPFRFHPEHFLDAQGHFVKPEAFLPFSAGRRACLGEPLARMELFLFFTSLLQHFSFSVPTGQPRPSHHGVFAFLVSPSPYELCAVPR
T4 sequence (P33261 whole entry): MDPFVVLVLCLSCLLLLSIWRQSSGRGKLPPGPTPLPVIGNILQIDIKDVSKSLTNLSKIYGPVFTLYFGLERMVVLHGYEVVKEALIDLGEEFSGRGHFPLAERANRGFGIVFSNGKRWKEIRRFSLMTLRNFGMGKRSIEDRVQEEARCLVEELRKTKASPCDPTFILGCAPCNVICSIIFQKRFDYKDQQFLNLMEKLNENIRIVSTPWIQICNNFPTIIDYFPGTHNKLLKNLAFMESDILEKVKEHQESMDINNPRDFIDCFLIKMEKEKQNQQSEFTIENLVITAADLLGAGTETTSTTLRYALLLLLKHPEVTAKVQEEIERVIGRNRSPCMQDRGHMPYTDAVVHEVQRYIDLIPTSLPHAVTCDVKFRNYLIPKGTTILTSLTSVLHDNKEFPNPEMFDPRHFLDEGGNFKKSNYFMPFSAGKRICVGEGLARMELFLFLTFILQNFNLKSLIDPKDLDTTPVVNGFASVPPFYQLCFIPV
T3 sequence (P11712 whole entry): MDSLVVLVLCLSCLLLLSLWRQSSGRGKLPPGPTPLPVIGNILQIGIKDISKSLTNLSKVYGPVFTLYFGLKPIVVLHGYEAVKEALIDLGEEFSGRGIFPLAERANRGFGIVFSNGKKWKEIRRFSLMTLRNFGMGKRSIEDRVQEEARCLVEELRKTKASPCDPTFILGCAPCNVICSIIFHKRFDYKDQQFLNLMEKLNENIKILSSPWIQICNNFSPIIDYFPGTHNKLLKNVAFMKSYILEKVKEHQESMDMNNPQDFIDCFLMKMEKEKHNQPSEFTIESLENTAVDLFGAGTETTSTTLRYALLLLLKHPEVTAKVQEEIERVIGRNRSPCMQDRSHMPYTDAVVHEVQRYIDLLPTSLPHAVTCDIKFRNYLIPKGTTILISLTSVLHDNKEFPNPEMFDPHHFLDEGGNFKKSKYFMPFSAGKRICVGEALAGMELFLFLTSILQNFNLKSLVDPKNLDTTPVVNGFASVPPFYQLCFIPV
T7 sequence (P08684 whole entry): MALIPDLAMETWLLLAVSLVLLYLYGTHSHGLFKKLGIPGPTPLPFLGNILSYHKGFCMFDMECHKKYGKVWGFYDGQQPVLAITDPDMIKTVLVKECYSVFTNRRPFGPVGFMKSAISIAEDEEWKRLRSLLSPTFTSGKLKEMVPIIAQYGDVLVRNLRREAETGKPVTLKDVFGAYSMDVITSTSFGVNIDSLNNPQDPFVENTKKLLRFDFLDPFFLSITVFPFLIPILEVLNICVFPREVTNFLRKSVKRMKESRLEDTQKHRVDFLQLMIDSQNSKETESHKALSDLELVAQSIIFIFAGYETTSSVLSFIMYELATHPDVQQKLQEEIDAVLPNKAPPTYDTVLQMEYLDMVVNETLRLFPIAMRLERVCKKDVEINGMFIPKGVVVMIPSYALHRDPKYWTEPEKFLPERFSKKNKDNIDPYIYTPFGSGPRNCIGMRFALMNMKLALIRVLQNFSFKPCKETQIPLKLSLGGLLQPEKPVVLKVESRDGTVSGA

In turn, `COC(=O)[C@H](c1ccccc1Cl)N1CCc2sccc2C1` [CLOPIDOGREL] displayed an inhibition at 0.3 µM against CYP2B6 [1] of 44%. Moreover, the PB with Liver microsome [2] was 417.4 pmol. The Drug metabolism in the series on Liver microsome [3] was determined as 23.6 pmol/min. In addition, the results for the clearance in [4] and in series [5] were 0.848 µL/min/mg and 1.08 µL/min/mg, respectively. This compound came in with a CLH in the series with Liver microsome [6] of 0.236 µL/min/mg. Besides, the inhibition at 100 µM against CYP1A2 is less than 10%; against CYP2C9 [7] it was less than 10%; on CYP2C19 [8], 10%; on CYP2D6 [9] it was less than 10%; against CYP2C8 [10], less than 10%.

As to `C#C[C@]1(O)CC[C@H]2[C@@H]3CCc4cc(O)ccc4[C@H]3CC[C@@]21C` [ETHINYL ESTRADIOL], the results for the inhibition at 30 µM against CYP2B6 [11] and against CYP2C9 [13] were less than 10% and 27%, respectively. In addition, in the series with Liver microsome [2], the PB is recorded as 937.5 pmol. In addition, in the series on Liver microsome [3], the Drug metabolism is given as 34 pmol/min. The inhibition at 10 µM at CYP2C8 [12] and on CYP2C19 [15] was less than 10% throughout. In addition, at 50 µM the inhibition against CYP3A4 [14] was 65%. Besides, the values for the clearance in series [4] and in series [5] were 0.087 µL/min/mg and 0.427 µL/min/mg, respectively. This compound gave a CLH in the series with Liver microsome [6] of 0.34 µL/min/mg. Also, the inhibition at 100 µM was 18% at CYP1A2 and less than 10% at CYP2D6 [9].

Compound `CNCCC(Oc1ccc(C(F)(F)F)cc1)c1ccccc1` (stereo not given) [FLUOXETINE] returned a PB in the series with Liver microsome [2] of 15 pmol. Also, in the series with Liver microsome [3], the Drug metabolism result is reported as “metabolite_not_detected”. The compound further returned an inhibition at 30 µM on CYP2C19 [16] of 36%. For the same compound, the inhibition at 10 µM at CYP2D6 [17] is less than 10%. Further, the clearance in [4] and in series [5] was 0.008 µL/min/mg in each case. The inhibition at 100 µM on CYP1A2 was 12%; against CYP2B6 [18] it was less than 10%; against CYP2C9 [7], less than 10%; against CYP3A4 [19] it was less than 10%; against CYP2C8 [10], less than 10%.

`Clc1ccccc1CN1CCc2sccc2C1` [TICLOPIDINE] came in with an inhibition at 10 µM against CYP2D6 [17] of less than 10%. The same compound showed an inhibition at 0.1 µM on CYP2B6 [20] of 35%. Besides, the inhibition at 100 µM against CYP1A2 was 36%; at CYP2C9 [7] it was less than 10%; against CYP3A4 [19], 26%; on CYP2C8 [10], less than 10%.
